Laboratory results: ChEMBL document CHEMBL4304834, “3-Amino-chromanes and Tetrahydroquinolines as Selective 5-HT2B, 5-HT7, or σ1 Receptor Ligands” (ACS Med Chem Lett, 2019)
Calls of active or inactive are those of the source. No cut-off for these calls is given here.

Key:
[1] = molecular target: T1, Sigma intracellular receptor 2 (Homo sapiens, UniProt Q5BJF2); test: Displacement of […] from human recombinant sigma2 receptor expressed in HEKT cells after 90 mins by microbeta scintillation counting method; assay type: cell-based
How it was run: (§1)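 Run by NIMH Psychoactive Drug Screening Program. Otherwise, competition binding curves are generated and pKi is taken from a sigmoidal curve fit. Data are either triplicate measurements within one experiment, with the error from the fit, or the mean of repeated experiments, each run in triplicate.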

[2] = molecular target: Sigma non-opioid intracellular receptor 1 (Homo sapiens, UniProt Q99720); test: Displacement of [3H]-Pentazocine from human recombinant sigma1 receptor expressed in HEKT cells after 90 mins by microbeta scintillation counting method; assay type: cell-based
[3] = molecular target: T2, 5-hydroxytryptamine receptor 2B (Homo sapiens, UniProt P41595); test: Displacement of [3H]-LSD from human recombinant 5-HT2B receptor stably expressed in HEK cells after 90 mins by microbeta scintillation counting method; assay type: cell-based; how it was run: as §1
[4] = molecular target: T1, Sigma intracellular receptor 2; test: Displacement of […] from human recombinant sigma2 receptor expressed in HEKT cells at 10 uM after 90 mins by microbeta scintillation counting method relative to control; assay type: cell-based
How it was run: (§2)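 Radioligand binding run by the NIMH Psychoactive Drug Screening Program. […] Otherwise Ki comes from sigmoidal curve fits of triplicate measurements in a single experiment, or is averaged over repeated experiments each run in triplicate.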

[5] = molecular target: T3, 5-hydroxytryptamine receptor 1A (Homo sapiens, UniProt P08908); test: Displacement of [3H]-Way100635 from human recombinant 5-HT1A expressed in stable CHO cells after 90 mins by microbeta scintillation counting method; assay type: cell-based; conditions: read-out: pKi (converted); how it was run: as §1
T3 sequence (P08908 whole entry): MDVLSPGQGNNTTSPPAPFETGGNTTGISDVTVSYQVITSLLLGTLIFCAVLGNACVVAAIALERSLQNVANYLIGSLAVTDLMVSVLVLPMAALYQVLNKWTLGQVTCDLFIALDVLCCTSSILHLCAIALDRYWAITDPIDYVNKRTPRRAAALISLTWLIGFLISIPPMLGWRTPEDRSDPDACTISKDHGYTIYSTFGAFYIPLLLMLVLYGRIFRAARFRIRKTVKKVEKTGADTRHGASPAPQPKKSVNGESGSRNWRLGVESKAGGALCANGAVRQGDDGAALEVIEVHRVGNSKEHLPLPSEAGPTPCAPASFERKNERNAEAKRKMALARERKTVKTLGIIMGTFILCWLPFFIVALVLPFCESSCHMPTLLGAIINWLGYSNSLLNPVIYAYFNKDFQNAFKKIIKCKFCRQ

[6] = molecular target: 5-hydroxytryptamine receptor 7 (Homo sapiens, UniProt P34969); test: Displacement of [3H]-LSD from human recombinant 5-HT7 receptor expressed in stable HEK cells after 90 mins by microbeta scintillation counting method; assay type: cell-based; conditions: read-out: pKi (converted); how it was run: as §1
661W [7] = test: Cytoprotective activity in mouse 661W cells assessed as reduction in tBHP-induced ROS level at 20 to 50 uM after 2 hrs by […] fluorescent microscopic analysis; assay type: functional, cell-based
How it was run: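 661W cells seeded on coverslips for 18 h, then exposed 2 h to 55 μM tBHP with or without test agent or (+)-pentazocine. ROS are detected with CellROX green dye by epifluorescence, with DAPI marking nuclei. Fluorescence intensity is quantified as mean ± SD from three independent experiments, each run in duplicate.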

661W [8] = test: Cytoprotective activity in mouse 661W cells assessed as inhibition of t-BHP induced oxidative stress by measuring increase in cell viability at 50 to 100 uM after 24 hrs by MTT assay (Rvb < 50%); assay type: functional, cell-based
[9] = molecular target: T2, 5-hydroxytryptamine receptor 2B; test: Displacement of [3H]-LSD from human recombinant 5-HT2B receptor stably expressed in HEK cells at 10 uM after 90 mins by microbeta scintillation counting method relative to control; assay type: cell-based; how it was run: as §2
Homo sapiens [10] = organism: Homo sapiens; test: Selectivity index, ratio of Ki for human recombinant sigma2 receptor to Ki for human recombinant sigma1 receptor
How it was run: (§3)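 Both Ki values in each ratio come from NIMH Psychoactive Drug Screening Program radioligand binding. […] Other targets were given full binding curves, measured in triplicate, and Ki was taken from a sigmoidal curve fit. Some values were repeated in duplicate or triplicate independent experiments.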

Homo sapiens [11] = organism: Homo sapiens; test: Selectivity index, ratio of Ki for human recombinant 5-HT2B receptor to Ki for human recombinant sigma1 receptor
Homo sapiens [12] = organism: Homo sapiens; test: Selectivity index, ratio of Ki for human recombinant sigma2 receptor to Ki for human recombinant 5-HT2B receptor; how it was run: as §3

T1 sequence (Q5BJF2 whole entry): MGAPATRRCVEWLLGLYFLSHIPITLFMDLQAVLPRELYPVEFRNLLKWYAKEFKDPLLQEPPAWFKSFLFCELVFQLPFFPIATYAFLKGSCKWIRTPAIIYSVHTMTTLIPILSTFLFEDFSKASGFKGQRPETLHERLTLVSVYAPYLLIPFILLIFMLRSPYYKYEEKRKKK
Chain of 5-hydroxytryptamine receptor 7 (P34969 whole entry): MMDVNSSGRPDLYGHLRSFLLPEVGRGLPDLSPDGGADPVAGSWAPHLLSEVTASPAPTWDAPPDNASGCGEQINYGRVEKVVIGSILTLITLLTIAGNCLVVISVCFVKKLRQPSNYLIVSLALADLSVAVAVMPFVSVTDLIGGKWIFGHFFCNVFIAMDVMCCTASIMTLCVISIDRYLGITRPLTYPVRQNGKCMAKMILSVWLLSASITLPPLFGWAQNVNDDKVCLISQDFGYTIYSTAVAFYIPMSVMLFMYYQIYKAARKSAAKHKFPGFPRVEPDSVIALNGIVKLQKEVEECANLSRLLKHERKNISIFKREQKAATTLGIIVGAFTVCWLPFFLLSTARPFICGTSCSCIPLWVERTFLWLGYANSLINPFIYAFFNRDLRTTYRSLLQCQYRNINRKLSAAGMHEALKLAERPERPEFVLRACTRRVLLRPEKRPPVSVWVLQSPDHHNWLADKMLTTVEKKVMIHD
T2 sequence (P41595 whole entry): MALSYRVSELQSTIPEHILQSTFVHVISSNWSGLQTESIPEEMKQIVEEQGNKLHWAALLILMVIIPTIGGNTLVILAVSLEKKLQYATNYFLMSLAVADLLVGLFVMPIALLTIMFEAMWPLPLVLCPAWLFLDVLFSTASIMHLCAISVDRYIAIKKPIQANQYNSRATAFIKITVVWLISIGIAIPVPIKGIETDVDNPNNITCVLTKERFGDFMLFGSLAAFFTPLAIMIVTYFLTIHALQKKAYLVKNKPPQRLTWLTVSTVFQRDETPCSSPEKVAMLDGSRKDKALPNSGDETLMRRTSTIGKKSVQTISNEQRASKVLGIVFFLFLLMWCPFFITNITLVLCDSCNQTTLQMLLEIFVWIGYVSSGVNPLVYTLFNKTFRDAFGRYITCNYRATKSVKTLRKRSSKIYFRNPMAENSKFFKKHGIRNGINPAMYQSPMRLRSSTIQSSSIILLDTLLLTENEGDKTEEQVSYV
Chain of Sigma non-opioid intracellular receptor 1 (Q99720 whole entry): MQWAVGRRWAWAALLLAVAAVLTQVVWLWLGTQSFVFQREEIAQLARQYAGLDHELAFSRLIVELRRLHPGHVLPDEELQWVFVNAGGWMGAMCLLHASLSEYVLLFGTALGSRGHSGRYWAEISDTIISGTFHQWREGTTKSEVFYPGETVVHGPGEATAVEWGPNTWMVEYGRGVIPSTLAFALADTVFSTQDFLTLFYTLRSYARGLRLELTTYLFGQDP

Compound	Ki [1] [nM]	Ki ([2]; read-out: pKi (converted)) [nM]	Ki ([3]; read-out: pKi (converted)) [nM]	Ki [5] [nM]	Ki [6] [nM]	further results
CN1CC[C@H]2c3ccc(O)cc3OC[C@]21C (racemic)	3980	50.1	1000			
C[C@@]12COc3cc(OCc4ccccc4)ccc3[C@@H]1CCN2 (racemic)	100	7.94	126			
CC[C@H]1c2cc(OC)ccc2OC[C@@]1(C)N (racemic)	> 10000	398	251	2510		inhibition [4]: < 50%
CC[C@H]1c2c(ccc3ccccc23)OC[C@@]1(C)N (racemic)	2000	1000		316	692	Ki ([3]; read-out: Ki): 20 nM
CC(C)=CCN1CC[C@]2(C)c3cc(O)ccc3C[C@H]1[C@H]2C						inhibition (661W [7]): Active; Activity (661W [8]): Active
C[C@@]12COc3c(-c4ccccc4)cccc3[C@@H]1CCN2 (racemic)	126	39.8	158	200	23.4	
CC[C@H]1c2ccc(O)cc2OC[C@@]1(C)N (racemic)	> 10000	> 10000	> 10000			inhibition [4]: < 50%; inhibition [9]: < 50%
C[C@@]12COc3cc(O)ccc3[C@@H]1CCN2 (racemic)	1000	> 10000	> 10000			inhibition [9]: < 50%
C[C@@]12COc3ccc(-c4ccccc4)cc3[C@@H]1CCN2 (racemic)	79.4	12.6	251		1000	
C[C@@]12CN(c3ccc(Br)cc3)c3ccc(Br)cc3[C@@H]1CCN2 (racemic)	79.4	158	316		200	
CN1CC[C@H]2c3ccccc3N(c3ccccc3)C[C@]21C (racemic)	158	162	200	200	2.69	
Cc1cc(C)c2c(c1)OC[C@@]1(C)NCC[C@@H]21 (racemic)	316	63.1	79.4		1260	
CN1CC[C@H]2c3cccc(-c4ccccc4)c3OC[C@]21C (racemic)	316	50.1	251	200	20	
CC[C@H]1c2cc(-c3ccccc3)ccc2OC[C@@]1(C)N (racemic)	316		126	2000		Ratio Ki (Homo sapiens [10]): > 200; Ratio Ki (Homo sapiens [11]): 10; Ki ([2]; read-out: Ki): 16 nM
C[C@@]12COc3c(Br)cccc3[C@@H]1CCN2 (racemic)	631	501	20	1000	398	
CC(=O)N1CC[C@H]2c3ccc(O)cc3OC[C@]21C (racemic)	> 10000	> 10000	> 10000			inhibition [4]: < 50%; inhibition [9]: < 50%
CC[C@H]1c2ccc3ccccc3c2OC[C@@]1(C)N (racemic)	316	3160		2510	1000	Ratio Ki (Homo sapiens [12]): 150; Ki ([3]; read-out: Ki): 3.5 nM
CC(=O)N1CC[C@H]2c3cccc(-c4ccccc4)c3OC[C@]21C (racemic)	1260		501			
COc1ccc2c(c1)[C@@H]1CCN[C@]1(C)CO2 (racemic)	3160	126	631		200	
CC(=O)N1CC[C@H]2c3ccccc3N(c3ccccc3)C[C@]21C (racemic)	1260		> 10000			inhibition [9]: < 50%
Cc1ccc(N2C[C@@]3(C)NCC[C@H]3c3cc(C)ccc32)cc1 (racemic)	316	251	316		200	
